Laboratory results published in ChEMBL document CHEMBL4251616, “Multifunctional thiosemicarbazones and deconstructed analogues as a strategy to study the involvement of metal chelation, Sigma-2 (σ2) receptor and P-gp protein in the cytotoxic action: In vitro and in vivo activity in pancreatic tumors” (Eur J Med Chem, 2018).

Key:
[1] = Cytotoxicity against mouse Kp02 cells after 48 hrs by MTT assay; format: functional, cell-based
Summary of the method: (§1)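 Pancreatic lines kept at 37 °C, 5% CO2. AsPC1, BxPC3 and Panc02 grown in RPMI with 10% FBS. MIAPaCa2 in DMEM with 10% FBS and 2.5% horse serum. PANC1 in DMEM with 10% FBS. KCKO in RPMI with 10% FBS plus pyruvate, HEPES and glutamine. KP02 in DMEM/F12 with 10% FBS.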

ASPC1 = test: Cytotoxicity against human AsPC1 cells after 48 hrs by MTT assay; format: functional, cell-based; conditions: ASPC1, 48 h; summary of the method: as §1
MIA PaCa-2 = test: Cytotoxicity against human MIAPaCa2 cells after 48 hrs by MTT assay; format: functional, cell-based; conditions: MIA PaCa-2, 48 h; summary of the method: as §1
[2] = Cytotoxicity against mouse KCKO cells after 48 hrs by MTT assay; format: functional, cell-based; summary of the method: as §1
[3] = biological target: ATP-dependent translocase ABCB1 (Homo sapiens, UniProt P08183); test: Inhibition of human MDR1 expressed in MDCK-MDR1 cells assessed as calcein cell accumulation after 30 mins by spectrofluorimetry; format: cell-based
Sequence of ATP-dependent translocase ABCB1 (P08183 whole entry): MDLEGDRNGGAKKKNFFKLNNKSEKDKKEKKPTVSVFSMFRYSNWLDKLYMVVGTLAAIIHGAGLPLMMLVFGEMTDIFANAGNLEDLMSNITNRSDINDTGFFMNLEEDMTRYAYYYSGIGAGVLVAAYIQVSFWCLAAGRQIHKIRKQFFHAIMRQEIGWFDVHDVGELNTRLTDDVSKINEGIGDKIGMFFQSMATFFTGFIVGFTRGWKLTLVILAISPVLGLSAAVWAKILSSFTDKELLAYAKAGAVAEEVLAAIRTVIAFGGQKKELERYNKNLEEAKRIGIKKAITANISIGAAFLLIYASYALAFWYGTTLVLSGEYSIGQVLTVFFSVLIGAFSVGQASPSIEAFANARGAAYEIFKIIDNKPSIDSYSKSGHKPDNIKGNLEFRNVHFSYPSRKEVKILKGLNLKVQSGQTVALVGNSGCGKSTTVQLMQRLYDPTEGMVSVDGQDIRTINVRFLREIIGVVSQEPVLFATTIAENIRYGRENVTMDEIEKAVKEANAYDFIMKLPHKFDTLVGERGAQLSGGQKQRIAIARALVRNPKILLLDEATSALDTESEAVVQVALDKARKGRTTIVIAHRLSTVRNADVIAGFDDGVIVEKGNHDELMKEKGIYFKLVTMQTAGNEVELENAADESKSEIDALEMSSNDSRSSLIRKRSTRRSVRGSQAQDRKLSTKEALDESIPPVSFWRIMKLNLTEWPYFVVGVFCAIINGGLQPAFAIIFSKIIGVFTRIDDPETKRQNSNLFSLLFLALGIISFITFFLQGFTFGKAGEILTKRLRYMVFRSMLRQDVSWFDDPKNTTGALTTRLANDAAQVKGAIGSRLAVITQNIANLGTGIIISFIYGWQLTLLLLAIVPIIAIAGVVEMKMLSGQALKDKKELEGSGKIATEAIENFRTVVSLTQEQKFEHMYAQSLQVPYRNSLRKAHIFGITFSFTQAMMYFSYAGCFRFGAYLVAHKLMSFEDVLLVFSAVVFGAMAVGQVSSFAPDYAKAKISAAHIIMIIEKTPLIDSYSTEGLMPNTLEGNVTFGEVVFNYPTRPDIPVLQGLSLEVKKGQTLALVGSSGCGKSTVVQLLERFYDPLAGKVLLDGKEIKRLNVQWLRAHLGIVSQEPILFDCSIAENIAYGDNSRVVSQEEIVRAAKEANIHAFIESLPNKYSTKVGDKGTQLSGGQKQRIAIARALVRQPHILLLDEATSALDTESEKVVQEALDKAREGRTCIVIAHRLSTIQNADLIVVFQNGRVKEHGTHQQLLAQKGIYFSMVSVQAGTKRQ
Summary of the method: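 Confluent MDCK-MDR1 monolayers given test compound (0.1-100 µM) for 30 min at 37 °C, then calcein-AM at 2.5 µM final for 30 min. Washed with ice-cold PBS and read at ex 485 / em 535 nm. Fluorescence rise over untreated basal level fitted against log dose to give EC50; n ≥ 3 experiments in duplicate.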

Panc02 = test: Cytotoxicity against mouse Panc02 cells after 48 hrs by MTT assay; format: functional, cell-based; conditions: Panc02, 48 h; summary of the method: as §1
BXPC-3 = test: Cytotoxicity against human BxPC3 cells after 48 hrs by MTT assay; format: functional, cell-based; conditions: BXPC-3, 48 h; summary of the method: as §1

Row | SMILES | EC50 [1] | EC50 (ASPC1) | EC50 (MIA PaCa-2) | EC50 [2] | EC50 [3] | EC50 (Panc02) | EC50 (BXPC-3)
1 | c1ccc2c(c1)ccn2CCCCN1CCN(C2CCCCC2)CC1 | 70 µM | > 100 µM | 79 µM | 67 µM | 0.46 µM | > 100 µM | > 100 µM
2 | COc1cc2c(cc1OC)CN(CCCCn1ccc3ccccc31)CC2 | 49 µM | > 100 µM | 40 µM | 77 µM | 6.09 µM | > 100 µM | > 100 µM
